# Active and inactive are the calls of the source. The calls are words filed in the database; no cut-off is given here.
# Legend:
# [1] = AUC (0 to 24 hrs) in Balb/C mouse at 10 mg/kg, po; format: ADME, organism-based; set-up: time < 24 hr, dose 10 mg/kg, route oral; conditions: in vivo
# Procedure, shortened: (§1)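 Male Balb/C mice dosed orally once at 10 mg/kg in PEG300/TPGS/ethanol (90/5/5 v/v/v).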
# [2] = Cmax in Balb/C mouse at 10 mg/kg, po; format: ADME, organism-based; set-up: dose 10 mg/kg, route oral; conditions: in vivo; procedure, shortened: as §1
# [3] = molecular target: Tyrosine-protein kinase Tec (Homo sapiens, UniProt P42680); test: Inhibition of partial length human TEC expressed in bacterial system
# Sequence of Tyrosine-protein kinase Tec (P42680 whole entry): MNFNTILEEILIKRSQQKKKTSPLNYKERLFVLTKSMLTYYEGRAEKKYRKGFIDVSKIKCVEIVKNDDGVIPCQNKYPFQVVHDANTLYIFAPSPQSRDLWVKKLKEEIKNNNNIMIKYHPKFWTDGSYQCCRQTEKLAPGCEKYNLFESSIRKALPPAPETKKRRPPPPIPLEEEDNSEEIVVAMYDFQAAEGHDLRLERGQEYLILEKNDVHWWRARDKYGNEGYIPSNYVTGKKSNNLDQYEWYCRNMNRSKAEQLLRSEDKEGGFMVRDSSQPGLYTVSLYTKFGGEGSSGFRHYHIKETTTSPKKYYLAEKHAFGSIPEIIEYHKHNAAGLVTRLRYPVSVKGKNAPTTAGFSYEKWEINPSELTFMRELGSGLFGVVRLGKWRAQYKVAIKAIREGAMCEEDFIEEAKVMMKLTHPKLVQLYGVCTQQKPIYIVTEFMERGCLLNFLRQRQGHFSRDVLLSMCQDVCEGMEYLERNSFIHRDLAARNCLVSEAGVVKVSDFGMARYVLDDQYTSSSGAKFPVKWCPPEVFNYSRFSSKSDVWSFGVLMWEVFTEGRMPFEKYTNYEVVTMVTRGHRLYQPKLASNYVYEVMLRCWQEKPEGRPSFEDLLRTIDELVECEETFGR
# [4] = molecular target: Tyrosine-protein kinase TXK (Homo sapiens, UniProt P42681); test: Inhibition of partial length human TXK expressed in bacterial system
# Sequence of Tyrosine-protein kinase TXK (P42681 whole entry): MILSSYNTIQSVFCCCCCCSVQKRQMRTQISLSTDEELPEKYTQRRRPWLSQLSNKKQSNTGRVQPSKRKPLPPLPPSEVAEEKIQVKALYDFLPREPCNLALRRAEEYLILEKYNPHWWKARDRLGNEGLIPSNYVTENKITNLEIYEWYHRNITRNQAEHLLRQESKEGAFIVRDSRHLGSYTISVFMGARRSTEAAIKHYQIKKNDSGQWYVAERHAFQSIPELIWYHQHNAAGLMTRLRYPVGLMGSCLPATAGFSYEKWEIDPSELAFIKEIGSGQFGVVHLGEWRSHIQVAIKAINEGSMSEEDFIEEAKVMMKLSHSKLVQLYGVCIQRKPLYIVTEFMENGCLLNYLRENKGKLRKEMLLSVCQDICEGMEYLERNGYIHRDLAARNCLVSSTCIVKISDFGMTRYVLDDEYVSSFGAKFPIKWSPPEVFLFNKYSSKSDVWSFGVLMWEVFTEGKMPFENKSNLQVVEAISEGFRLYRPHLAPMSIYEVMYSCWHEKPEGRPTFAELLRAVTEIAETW
# [5] = molecular target: Tyrosine-protein kinase Blk (Homo sapiens, UniProt P51451); test: Inhibition of BLK (unknown origin) expressed in bacterial system
# Sequence of Tyrosine-protein kinase Blk (P51451 whole entry): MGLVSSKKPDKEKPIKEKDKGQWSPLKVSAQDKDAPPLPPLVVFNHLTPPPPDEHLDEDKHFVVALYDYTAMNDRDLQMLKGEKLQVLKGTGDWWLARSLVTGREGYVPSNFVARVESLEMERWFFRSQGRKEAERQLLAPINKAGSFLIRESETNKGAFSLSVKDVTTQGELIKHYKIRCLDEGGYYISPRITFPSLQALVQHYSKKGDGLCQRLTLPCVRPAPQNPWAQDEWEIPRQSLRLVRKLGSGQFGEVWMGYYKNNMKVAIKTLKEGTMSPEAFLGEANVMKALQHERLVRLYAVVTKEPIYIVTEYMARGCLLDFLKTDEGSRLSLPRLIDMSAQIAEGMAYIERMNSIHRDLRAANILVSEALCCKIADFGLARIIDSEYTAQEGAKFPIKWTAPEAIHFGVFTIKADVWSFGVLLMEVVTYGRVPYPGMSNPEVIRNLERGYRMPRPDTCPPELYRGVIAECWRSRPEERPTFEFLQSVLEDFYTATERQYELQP
# [6] = molecular target: High affinity nerve growth factor receptor (Homo sapiens, UniProt P04629); test: Inhibition of partial length human TRKA expressed in mammalian system
# Sequence of High affinity nerve growth factor receptor (P04629 whole entry): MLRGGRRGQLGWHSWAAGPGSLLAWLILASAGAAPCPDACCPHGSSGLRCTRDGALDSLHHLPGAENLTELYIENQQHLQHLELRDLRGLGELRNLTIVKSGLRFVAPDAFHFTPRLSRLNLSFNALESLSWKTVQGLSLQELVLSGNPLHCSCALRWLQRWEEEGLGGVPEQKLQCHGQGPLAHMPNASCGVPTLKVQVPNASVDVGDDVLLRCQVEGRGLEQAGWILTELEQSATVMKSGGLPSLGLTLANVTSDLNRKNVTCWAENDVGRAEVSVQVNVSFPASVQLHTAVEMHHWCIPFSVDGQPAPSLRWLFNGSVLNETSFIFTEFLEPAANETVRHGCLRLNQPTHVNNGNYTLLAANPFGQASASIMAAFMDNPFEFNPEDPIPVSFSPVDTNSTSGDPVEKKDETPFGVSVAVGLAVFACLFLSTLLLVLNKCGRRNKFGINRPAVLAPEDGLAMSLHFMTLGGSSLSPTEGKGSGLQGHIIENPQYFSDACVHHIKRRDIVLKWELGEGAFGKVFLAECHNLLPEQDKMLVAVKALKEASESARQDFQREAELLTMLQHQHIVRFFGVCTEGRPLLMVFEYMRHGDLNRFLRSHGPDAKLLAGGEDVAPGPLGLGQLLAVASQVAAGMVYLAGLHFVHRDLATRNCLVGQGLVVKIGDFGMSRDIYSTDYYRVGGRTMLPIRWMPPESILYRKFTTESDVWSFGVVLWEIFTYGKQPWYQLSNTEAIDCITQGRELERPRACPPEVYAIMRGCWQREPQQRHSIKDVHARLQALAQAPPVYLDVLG
# Mus musculus [7] = test: Antiarthritic activity in DBA/1 mouse model of collagen-induced arthritis inflammation assessed as inhibition of inflammation dosed daily and orally beginning on day of primary immunization by H and E staining based microscopy; format: functional, organism-based
# [8] = molecular target: Receptor tyrosine-protein kinase erbB-4 (Homo sapiens, UniProt Q15303); test: Inhibition of partial length human HER4 expressed in bacterial system
# Sequence of Receptor tyrosine-protein kinase erbB-4 (Q15303 whole entry): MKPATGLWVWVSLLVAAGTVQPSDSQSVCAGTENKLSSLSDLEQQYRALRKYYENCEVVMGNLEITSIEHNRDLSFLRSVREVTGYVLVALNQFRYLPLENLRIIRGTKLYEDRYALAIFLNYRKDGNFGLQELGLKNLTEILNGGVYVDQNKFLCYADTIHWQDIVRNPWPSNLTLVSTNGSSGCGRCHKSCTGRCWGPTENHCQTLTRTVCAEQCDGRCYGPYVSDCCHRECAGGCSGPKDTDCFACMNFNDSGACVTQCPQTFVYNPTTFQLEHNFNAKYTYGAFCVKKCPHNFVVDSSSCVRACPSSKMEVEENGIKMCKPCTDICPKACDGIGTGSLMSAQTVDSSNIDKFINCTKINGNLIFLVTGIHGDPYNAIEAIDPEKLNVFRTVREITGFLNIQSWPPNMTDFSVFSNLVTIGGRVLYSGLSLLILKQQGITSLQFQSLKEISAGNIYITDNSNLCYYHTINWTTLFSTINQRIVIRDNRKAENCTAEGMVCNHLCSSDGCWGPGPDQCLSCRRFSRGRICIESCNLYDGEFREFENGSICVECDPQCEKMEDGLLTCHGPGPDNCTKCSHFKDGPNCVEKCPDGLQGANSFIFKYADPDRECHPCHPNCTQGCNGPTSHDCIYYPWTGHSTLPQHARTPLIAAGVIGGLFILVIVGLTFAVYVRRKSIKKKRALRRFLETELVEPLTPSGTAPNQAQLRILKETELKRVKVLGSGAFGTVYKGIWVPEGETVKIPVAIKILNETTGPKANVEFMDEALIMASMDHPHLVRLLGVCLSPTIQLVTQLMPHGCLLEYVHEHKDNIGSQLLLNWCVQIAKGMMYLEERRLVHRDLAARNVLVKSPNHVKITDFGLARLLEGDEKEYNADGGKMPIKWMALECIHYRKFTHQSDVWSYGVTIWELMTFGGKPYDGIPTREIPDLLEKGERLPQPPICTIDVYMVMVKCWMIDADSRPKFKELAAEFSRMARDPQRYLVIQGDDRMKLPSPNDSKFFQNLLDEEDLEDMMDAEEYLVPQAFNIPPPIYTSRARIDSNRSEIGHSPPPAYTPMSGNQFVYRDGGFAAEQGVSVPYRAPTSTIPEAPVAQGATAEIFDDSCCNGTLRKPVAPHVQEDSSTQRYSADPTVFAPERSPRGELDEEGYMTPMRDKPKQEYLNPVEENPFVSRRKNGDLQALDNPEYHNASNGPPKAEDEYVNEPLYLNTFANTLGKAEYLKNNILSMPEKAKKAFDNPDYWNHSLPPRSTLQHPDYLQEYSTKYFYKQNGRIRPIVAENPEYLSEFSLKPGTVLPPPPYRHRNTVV
# [9] = molecular target: BDNF/NT-3 growth factors receptor (Homo sapiens, UniProt Q16620); test: Inhibition of partial length human TRKB expressed in mammalian system
# [10] = molecular target: Tyrosine-protein kinase Lck (Homo sapiens, UniProt P06239); test: Inhibition of partial length human LCK expressed in bacterial system
# [11] = molecular target: Proto-oncogene tyrosine-protein kinase Src (Homo sapiens, UniProt P12931); test: Inhibition of partial length human SRC expressed in bacterial system
# Sequence of Proto-oncogene tyrosine-protein kinase Src (P12931 2-536 limits assumed): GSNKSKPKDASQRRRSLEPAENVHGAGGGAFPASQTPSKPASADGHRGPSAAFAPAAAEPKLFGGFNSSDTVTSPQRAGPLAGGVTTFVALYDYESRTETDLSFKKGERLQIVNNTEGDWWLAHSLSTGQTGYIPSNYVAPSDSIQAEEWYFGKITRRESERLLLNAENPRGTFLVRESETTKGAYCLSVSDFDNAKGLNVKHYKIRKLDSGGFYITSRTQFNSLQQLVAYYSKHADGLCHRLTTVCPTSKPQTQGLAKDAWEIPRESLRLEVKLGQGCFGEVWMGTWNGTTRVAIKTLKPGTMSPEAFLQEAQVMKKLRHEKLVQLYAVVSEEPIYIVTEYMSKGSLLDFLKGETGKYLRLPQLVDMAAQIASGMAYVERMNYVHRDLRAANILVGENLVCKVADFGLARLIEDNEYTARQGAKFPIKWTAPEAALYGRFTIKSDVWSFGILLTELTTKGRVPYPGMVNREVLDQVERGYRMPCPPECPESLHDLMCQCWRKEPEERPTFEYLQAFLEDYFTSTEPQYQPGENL
# [12] = Protein binding in mouse serum; format: ADME, cell-free; conditions: read-out: PB
# Cytochrome P450 2B6 = Cytochrome P450 2B6 (Homo sapiens, UniProt P20813); test: Inhibition of human liver microsomes CYP2B6 after 30 mins in presence of NADPH; format: ADME
# Cytochrome P450 2C8 = Cytochrome P450 2C8 (Homo sapiens, UniProt P10632); test: Inhibition of human liver microsomes CYP2C8 after 30 mins in presence of NADPH; format: ADME
# Sequence of Cytochrome P450 2C8 (P10632 whole entry): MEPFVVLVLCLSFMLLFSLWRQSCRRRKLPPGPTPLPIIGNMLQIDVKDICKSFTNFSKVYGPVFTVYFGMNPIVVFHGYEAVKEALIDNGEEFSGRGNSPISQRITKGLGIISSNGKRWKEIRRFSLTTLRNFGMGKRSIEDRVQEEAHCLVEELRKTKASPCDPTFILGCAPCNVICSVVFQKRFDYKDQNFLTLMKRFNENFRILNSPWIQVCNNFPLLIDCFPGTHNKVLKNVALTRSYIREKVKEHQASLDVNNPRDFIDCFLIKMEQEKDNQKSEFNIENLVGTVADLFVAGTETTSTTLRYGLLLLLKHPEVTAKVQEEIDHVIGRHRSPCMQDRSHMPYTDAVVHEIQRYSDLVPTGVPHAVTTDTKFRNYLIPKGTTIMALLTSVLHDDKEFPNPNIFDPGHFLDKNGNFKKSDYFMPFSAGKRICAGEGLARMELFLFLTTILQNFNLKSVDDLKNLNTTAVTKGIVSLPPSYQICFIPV
# [13] = Solubility of the compound in fasted state simulated intestinal fluid; format: physicochemical
# [14] = Permeability of the compound at pH 5.5 by PAMPA; format: ADME; conditions: read-out: permeability
# [15] = Passive permeability from apical to basolateral side in human Caco2 cells; format: ADME, cell-based; conditions: Caco-2, read-out: permeability
# [16] = Passive permeability from basolateral to apical side in human Caco2 cells; format: ADME, cell-based; conditions: Caco-2, read-out: permeability
# Mus musculus [17] = test: Antiarthritic activity in po dosed CIA DBA/1 mouse model assessed as reduction of disease severity after 21 days; format: functional, organism-based
# Mus musculus [18] = test: Time required for plasma concentration to reach above in vitro BCR/IgM/IgG-stimulated CD69 expression mouse whole blood IC50 in DBA/1 mouse CIA model at 10 mg/kg administered daily through oral gavage starting on day of primary immunization; format: ADME, organism-based; conditions: in vivo
# Mus musculus [19] = test: Antiarthritic activity in DBA/1 mouse model of collagen-induced arthritis inflammation assessed reduction in disease severity at 20 to 30 mg/kg, po dosing daily starting on day of primary immunization; format: functional; set-up: scale not given: the % may be the effect or the level left
# Mus musculus [20] = test: Antiarthritic activity in DBA/1 mouse model of collagen-induced arthritis inflammation assessed as protection against bone mass loss dosed daily and orally beginning on day of primary immunization by microcomputed tomography imaging analysis; format: functional, organism-based
# Mus musculus [21] = test: Antiarthritic activity in DBA/1 mouse model of collagen-induced arthritis inflammation assessed as protection against woven porous bones dosed daily and orally beginning on day of primary immunization by microcomputed tomography imaging analysis; format: functional, organism-based
# Mus musculus [22] = test: Antiarthritic activity in DBA/1 mouse model of collagen-induced arthritis inflammation assessed as reduction of disease severity at 30 mg/kg, qd administered through oral gavage dosed after day 21 booster immunization; format: functional, organism-based
# [23] = AUC in mouse plasma at 5 mg/kg, administered through oral gavage after 0.25 to 24 hrs by LC/MS/MS analysis; format: ADME, organism-based; set-up: time 0.25-24 hr, dose 5 mg/kg, route oral
# [24] = Half life in mouse plasma at 2 mg/kg, iv through bolus administration after 0.05 to 24 hrs by LC/MS/MS analysis; format: ADME, organism-based
# [25] = Oral bioavailability in mouse at 5 mg/kg after 0.25 to 24 hrs by LC/MS/MS analysis; format: ADME, organism-based; conditions: in vivo
# [26] = Cmax in Sprague-Dawley rat plasma at 5 mg/kg, administered through oral gavage by LC/MS/MS analysis; format: ADME, organism-based; set-up: dose 5 mg/kg, route oral
# [27] = Tmax in Sprague-Dawley rat plasma at 5 mg/kg, administered through oral gavage by LC/MS/MS analysis; format: ADME, organism-based
# [28] = Half life in Sprague-Dawley rat plasma at 2 mg/kg, iv through bolus administration by LC/MS/MS analysis; format: ADME, organism-based
# [29] = Oral bioavailability in Sprague-Dawley rat at 5 mg/kg by LC/MS/MS analysis; format: ADME, organism-based; conditions: in vivo
# [30] = Cmax in Beagle dog plasma at 2 mg/kg, administered through oral gavage after 0.25 to 48 hrs by LC/MS/MS analysis; format: ADME, organism-based, Canis lupus familiaris; set-up: dose 2 mg/kg, route oral
# [31] = AUC in Beagle dog plasma at 2 mg/kg, administered through oral gavage after 0.25 to 48 hrs by LC/MS/MS analysis; format: ADME, organism-based, Canis lupus familiaris; set-up: time 0.25-48 hr, dose 2 mg/kg, route oral
# [32] = Half life in Beagle dog plasma at 2 mg/kg, iv through bolus administration after 0.167 to 48 hrs by LC/MS/MS analysis; format: ADME, organism-based, Canis lupus familiaris
# [33] = Plasma clearance in Beagle dog at 2 mg/kg, iv through bolus administration after 0.167 to 48 hrs by LC/MS/MS analysis; format: ADME, organism-based, Canis lupus familiaris
# [34] = Volume of distribution in steady state in Beagle dog at 2 mg/kg, iv through bolus administration after 0.167 to 48 hrs by LC/MS/MS analysis; format: ADME, organism-based, Canis lupus familiaris; conditions: in vivo, read-out: Vdss
# [35] = Cmax in cynomolgus monkey plasma at 2 mg/kg, administered through oral gavage after 0.25 to 48 hrs by LC/MS/MS analysis; format: ADME, organism-based, Macaca fascicularis; set-up: dose 2 mg/kg, route oral
# [36] = Tmax in cynomolgus monkey plasma at 2 mg/kg, administered through oral gavage after 0.25 to 48 hrs by LC/MS/MS analysis; format: ADME, organism-based, Macaca fascicularis
# [37] = AUC in cynomolgus monkey plasma at 2 mg/kg, administered through oral gavage after 0.25 to 48 hrs by LC/MS/MS analysis; format: ADME, organism-based, Macaca fascicularis; set-up: time upper 48 hr, dose 2 mg/kg, time lower 0.25 hr, route oral
# [38] = Volume of distribution in steady state in cynomolgus monkey at 2 mg/kg, iv through bolus administration after 0.167 to 48 hrs by LC/MS/MS analysis; format: ADME, organism-based, Macaca fascicularis; conditions: in vivo, read-out: Vdss
# Mus musculus [39] = test: Antiarthritic activity in DBA/1 mouse model of collagen-induced arthritis inflammation assessed reduction in incidence of clinically evident disease dosed daily and orally beginning on day of primary immunization; format: functional, organism-based
smiles,measurement,setting,value
Cc1c(-c2ccc(C(N)=O)c3[nH]c4cc(C(C)(C)O)ccc4c23)cccc1-n1cnc2ccccc2c1=O,AUC(0-t) at 24 h,[1],80 µM·h
same,Cmax,[2],8.96 µM
same,IC50,[3],13 nM
same,IC50,[4],180 nM
same,IC50,[5],20 nM
same,IC50,[6],30 nM
same,Activity,Mus musculus [7],Active
same,IC50,[8],50 nM
same,IC50,[9],100 nM
same,IC50,[10],150 nM
same,IC50,[11],3.19 µM
same,fraction unbound,[12],0.01
same,IC50,Cytochrome P450 2B6,> 40 µM
same,IC50,Cytochrome P450 2C8,> 8 µM
same,solubility,[13],6 µg/mL
same,Papp,[14],87.6 ×10⁻⁶ cm/s
same,Papp A→B,[15],< 1.5 ×10⁻⁶ cm/s
same,Papp B→A,[16],12.2 ×10⁻⁶ cm/s
same,Activity,Mus musculus [17],Dose-dependent effect
same,Time,Mus musculus [18],12 h
same,Activity,Mus musculus [19],85 - 90%
same,Activity,Mus musculus [20],Dose-dependent effect
same,Activity,Mus musculus [21],Dose-dependent effect
same,Activity,Mus musculus [22],Active
same,AUC,[23],30.8 µM·h
same,half-life,[24],240 min
same,bioavailability,[25],94%
same,Cmax,[26],2000 nM
same,Tmax,[27],5 h
same,half-life,[28],306 min
same,bioavailability,[29],84%
same,Cmax,[30],1200 nM
same,AUC,[31],14.2 µM·h
same,half-life,[32],624 min
same,clearance,[33],3.7 mL/min/kg
same,Vd,[34],3.2 L/kg
same,Cmax,[35],4.8 µM
same,Tmax,[36],2.7 h
same,AUC,[37],32 µM·h
same,Vd,[38],1.6 L/kg
same,Activity,Mus musculus [39],Dose-dependent effect
